Compound activity deposited in PubChem BioAssay by several laboratories.
Beta2AR agonist = beta2AR agonists driving receptor internalization, primary screen, cell-based, FAP fluorogen, flow cytometry. response, % (test concentration not listed). Am2.2-beta2AR cells. 340,000 compounds, 0.43% hits. Beta-2 adrenergic receptor (Homo sapiens), P07550;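 active means response above a set limit, near 3 SD of response in nonfluorescent compounds, cut at about 42% in these data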
Rin1-Abl PPI inh = inhibitors of Rin1-Abl protein binding, primary screen, biochemical, TR-FRET; 360,000 compounds, 0.4% hits; inhibition, % at 7.35 µM; Tyrosine-protein kinase ABL1 (Homo sapiens) + Ras and Rab interactor 1 (Homo sapiens), …; in the data active means inhibition above about 5%, passing the limit was not always enough
UHRF1 binding = UHRF1 methylated DNA binding inhibitors, primary screen, counter-screen for MBD2 inhibitor project, biochemical, TR-FRET, human UHRF1, single concentration | E3 ubiquitin-protein ligase UHRF1 (Homo sapiens), Q96T88 | UHRF1 binding to methylated oligo | inhibition, % at 4.4 µM | 370,000 compounds, 0.75% hits; in the data active means inhibition above about 21%;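 further: UHRF1 SRA domain binding a hemimethylated CpG hairpin DNA probe; 0% = median of test compound wells and 100% = reference inhibitor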
ABHD5 PLIN5 PPI = ABHD5-PLIN5 interaction inhibitors, primary screen, cell lysate, split luciferase complementation, luminescence; Perilipin-5 (Homo sapiens) + 1-acylglycerol-3-phosphate O-acyltransferase ABHD5 (Homo …; Split G. princeps luciferase complementation, 4 h; inhibition, % at 4 µM; 360,000 compounds, 0.78% hits;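 active means inhibition above the mean inhibition across every tested compound plus 3 SD, cut at about 22% in these data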;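 further: 0% = DMSO only wells and the 100% control is not disclosed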
Arr AP2 block = inhibitors of beta-arrestin/AP2 binding, primary screen, biochemical, GPCR trafficking, flow cytometry; beta-arrestin 1 C-terminal peptide binding to AP2 beta2-adaptin appendage (human); FITC-arrestin peptide / GST-AP2 beads; AP2 beta2 appendage carries R879A mutation; inhibition, % at 10 µM; 340,000 compounds, 0.31% hits; AID 504490, 2011;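 active means inhibition above a set limit, near 3 SD of compounds lacking own fluorescence, cut at about 54% in these data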;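 further: plate controls were DMSO wells for no effect and 5 µM unlabelled arrestin peptide for full effect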
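Assay system: GST-AP2 R879A bound to glutathione beads, E. coli-expressed; Medium: PBS with 0.05% Tween 20 and 0.1% BSA; Also added: fluorescein-tagged arrestin peptide at 50 nM final; Timing: 12 min plus 1 h, RT; Measured by: flow cytometry, FL1 (488/535 nm); Evaluation: percent drop in bead-associated FITC signal.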
MBD2 DNA inh = inhibitors of MBD2 binding to methylated DNA, primary screen, biochemical, TR-FRET, DNA-binding domain, human; 370,000 compounds, 0.31% hits; Methyl-CpG-binding domain protein 2 (Homo sapiens), Q9UBB5; inhibition, % at 4.4 µM; MBD2 binding to methylated oligonucleotide; AID 686964, 2013; in the data active means inhibition above about 13%
An asterisk follows results filed as active; · = not tested or not shown. The list is not random: actives were taken first. Their share in the collection is about 2.5%.

SMILES	Beta2AR agonist	Rin1-Abl PPI inh	UHRF1 binding	ABHD5 PLIN5 PPI	Arr AP2 block	MBD2 DNA inh
CC(=O)Nc1cccc(C(=O)/C=C/c2cccs2)c1	-1	0	12	22*	6	-1
COc1ccc(Br)cc1/C=C/C(=O)Nc1ccc2ccccc2c1	4	-1	5	-3	14	-2
COc1cccc(N2CC(NC(=O)c3cccc4ccccc34)CC2=O)c1 (centres undefined)	-3	-3	34*	-1	0	-4
CCOc1cc(C(=O)N/N=C/c2ccoc2)cc(OCC)c1OCC	-7	-2	-2	-2	-1	2
COc1ccc(C=NOCC(=O)OCC(=O)Nc2ccc(OC)cc2)cc1	2	0	29*	2	-8	-2
COc1nc(-c2cccs2)cc(-c2ccc(C)cc2)c1C#N	-9	-1	22*	-4	7	13
O=C1N/C(=C\c2ccc(O)cc2)C(=O)c2ccccc21	18	7	·	34*	-9	·
Cc1cc(OCCN2CCOCC2)ccc1Cl	-2	0	22*	7	6	4
COc1ccc(S(=O)(=O)N2CCC(c3nc4ccccc4o3)CC2)c(OC)c1	·	·	3	·	·	-2
COC(=O)[C@]12C[C@H](CC(=O)N3CCN(C(=O)C4CC4)CC3)C(=O)N(CCC3=CCCCC3)C1=C[C@H](C1CCCC1)O[C@@H]2C	·	·	0	·	·	7
C=CCn1cccc(C(=O)Nc2cc(OC)ccc2OC)c1=O	-6	-3	29*	-2	-12	-3
CCN(CC(=O)Nc1ccc(OC)cc1)C(=O)c1ccc(NS(=O)(=O)c2ccc(C(C)=O)cc2)cc1	1	3	23*	10	7	3
Cn1ccnc1C(=O)O[C@@H]1CCC[C@@]2(C(=O)N(Cc3ccccc3)c3ccccc32)[C@H]1NC(=O)CCc1ccccc1	·	·	1	·	·	-4
C=CCN(Cc1ccc2c(c1)OCO2)C(C#Cc1ccccc1)c1ccccc1C(F)(F)F (centres undefined)	·	·	1	·	·	3
CC(C)(C)C(=O)OC12CCCN(C1)/C(=C/c1ccc(Cl)cc1)C2 (centres undefined)	·	·	1	·	·	2
Cc1ccc(NC(=O)C2CCCN2S(=O)(=O)c2cccnc2)cc1C (centres undefined)	·	·	-1	·	·	0
C[C@H]1[C@@H](OC(=O)NCc2ccc(C(F)(F)F)cc2)CC[C@@]23CCCN2C(=O)CCC[C@@H]13	·	·	1	·	·	0
CCCCc1nc(Cl)c(C#N)c2c1CCCC2	-5	2	38*	-4	-5	0
CCCN1CCc2c(sc(NC(=S)NC(=O)c3ccccc3)c2C#N)C1	-40	-15	17	-6	-31	15*
C#CCN(C)S(=O)(=O)c1ccc(N2CCCC2)cc1Br	·	·	-1	·	·	0
CN1C=C/C(=C\c2cc[n+](C)c3ccccc23)c2ccccc21	3	-4	27*	-10	-6	10
CN(NC1OC(=O)c2ccccc21)c1ccc(Cl)cc1[N+](=O)[O-] (centres undefined)	-6	1	-1	-4	6	-5
Cc1[nH]c2ccccc2c1CN1CCc2ccccc2C1	7	0	21*	-6	-4	14*
O=C1C(Nc2ccccc2)=C/C(=N/S(=O)(=O)c2cccs2)c2ccccc21	49*	1	·	4	24	·
COc1ccc(CCNC(=O)CN(c2cccc([N+](=O)[O-])c2)S(C)(=O)=O)cc1	-11	-2	38*	4	-10	-2
SMILES	Beta2AR agonist	Rin1-Abl PPI inh	UHRF1 binding	ABHD5 PLIN5 PPI	Arr AP2 block	MBD2 DNA inh
CCOc1cc(C(=O)NC(C)CC)cc(OCC)c1OCC (centres undefined)	-2	-3	27*	-2	0	3
Cc1cc(C)nc(SCc2ccc(F)cc2)n1	-7	2	23*	12	20	10
Cc1ccccc1CS(=O)(=O)Cc1ccc(C(=O)Nc2ccc(F)cc2F)o1	·	·	6	·	·	0
CN(C)/C=N/NC(=O)c1ccccc1	3	-1	7	4	-13	2
CCCCN(Cc1cc2ccccc2[nH]c1=O)S(=O)(=O)c1ccc(C)cc1	-15	0	2	0	12	1
Cc1cccc(-n2nc(C)c3c2NC2=C(C(=O)CCC2)C3c2ccccn2)c1 (centres undefined)	-3	-2	-4	4	13	1
Cc1[nH]c2ccccc2c1SCC(=O)N1CCC(C)CC1	-6	3	25*	-1	-18	2
CC1C/C(=C/c2ccccn2)C(=O)/C(=C/c2ccccn2)C1 (centres undefined)	17	0	·	76*	-1	·
Cc1ccccc1NC(=O)Cn1nnc(-c2ccncc2)n1	·	·	2	·	·	2
O=C(C(=O)N1CCN(C(=O)Cc2ccccc2)CC1)c1cccc(C(F)(F)F)c1	·	·	58*	·	·	-6
COc1ccc(NC(=O)CSc2cccc3cccnc23)c(OC)c1	-3	2	6	-7	7	4
COc1cccc(-c2nnc3sc(-c4ccc(Br)o4)nn23)c1	·	·	-1	·	·	-5
Cc1cccc(OCCOC(=O)c2ccc(F)c(S(=O)(=O)N3CCOCC3)c2)c1	0	2	41*	5	23	6
COC(=O)[C@H](CC(C)C)N1Cc2nnn(CC3CCCCC3)c2-c2ccccc2S1(=O)=O	·	·	-3	·	·	-2
Cc1ccc(NC(=O)CN2C(=O)N/C(=C\c3cccn3-c3cccc(C(=O)O)c3)C2=O)cc1	-6	2	·	7	12	·
CCOc1ccc(CC(=O)N2N=C(C)CC2(O)C(F)(F)F)cc1 (centres undefined)	-3	-3	29*	2	3	3
